Source: the RNAGym collection of RNA variant scans (doi:10.1038/s41586-018-0170-7)

B1: tRNA (parent)
chain: GUUCCGUUGGCGUAAUGGUAACGCGUCUCCCUCCUAAGGAGAAGACUGCGGGUUCGAGUCCCGUACGGAACG

Variants of: B1
Assay: yeast fitness, log relative to wild type (ln ratio); higher = fitter; tRNA-Arg(CCU), competitive growth, 37 C, 1 M NaCl
Method in brief: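 In BY4742 missing the chromosomal gene, a combinatorial tRNA-Arg(CCU) variant library was maintained on a HIS3 centromeric plasmid. Selection ran ~6.5 generations (~26.5 h) in SC-HIS 1M NaCl at 37 °C, following 4 generations in SC-HIS at 30 °C, with three outputs per input and variant counts by 125 bp paired-end Illumina sequencing. Fitness is the natural log of a genotype's generations relative to the wild type's, with generations taken as inverse-variance-weighted, OD-scaled log2 output/input frequency.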

Variant | yeast fitness (ln)
G1A G6U C27U A43C C66U A70G C71U | -0.415
G1A G6U C27U C66A A69G A70G C71U | -0.31
G1A U2C A43C A69G A70G C71U | -0.0094
G1A U2C C27U A43C A69G A70U | -0.307
G1A U2C C27U A43C A69G A70G | -0.275
G1A G6U C27U A43C C66U A70G | -0.609
G1A G6U C27U A43C C66U A70U | -0.381
G1A U2C A43C C46U C66U A69G A70G C71U | -0.417
G1A G6U C66U A70G C71U | -0.272
G1A U2C C27U A69G A70U C71U | -0.351
G1A G6U C27U C66U A69G A70G | -0.47
G1A G6U C27U C66U A69G A70U | -0.368
G1A G6U C27U C46U C66A C71U | -0.0536
G1A U2C C27U A43C A69G C71U | -0.173
G1A G6U C27U A69G A70G C71U | -0.376
G1A G6U C66A A69G C71U | -0.032
G1A G6U C27U C46U A70G C71U | -0.262
G1A U2C A43C C66U A69G A70U C71U | -0.279
G1A G6U C27U A43C C66U A70U C71U | -0.391
G1A U2C C27U A43C C46U C66A A70G | -0.102
G1A U2C C27U A43C C46U C66A A70U | -0.106
G1A G6U C27U A43C C66A A70U C71U | -0.608
G1A G6U C27U C66A C71U | -0.0761
G1A U2C C66A A70G C71U | -0.208

Variant | yeast fitness (ln)
G1A G6U C27U C46U A70U | -0.274
G1A G6U C27U C46U A70G | -0.191
G1A U2C C46U C66A A70G C71U | -0.124
G1A U2C C27U | -0.0512
G1A U2C C27U C46U C66U A70G C71U | -0.0522
G1A U2C C46U C66U A69G A70U | -0.152
G1A U2C C46U C66U A69G A70G | -0.127
G1A G6U C27U C66A A69G C71U | -0.388
G1A U2C C27U A43C C46U A69G A70U C71U | -0.215
G1A U2C C27U C46U A69G C71U | -0.192
G1A G6U C27U C46U C66U A70G C71U | -0.302
G1A U2C C27U C46U C66U A69G A70G C71U | -0.174
G1A G6U C27U A43C C66U | -0.362
G1A G6U C27U A43C C66U A69G A70G C71U | -0.497
G1A U2C A43C A70G C71U | -0.011
G1A G6U C27U C66U A70G | -0.391
G1A G6U C27U C66U A70U | -0.274
G1A U2C C46U C66U A70G | -0.129
G1A U2C C46U C66U A70U | -0.0818
G1A G6U C46U A69G A70G C71U | -0.216
G1A U2C C27U A43C C46U C66U | -0.161
G1A G6U C27U C46U C66U A69G C71U | -0.595
G1A U2C C27U C46U A69G A70U C71U | -0.359
G1A U2C A43C A69G A70U C71U | -0.29

Variant | yeast fitness (ln)
G1A U2C C27U C46U C66U C71U | -0.124
G1A U2C A43C C46U A69G A70U | -0.0156
G1A U2C A43C C46U A69G A70G | -0.0565
G1A G6U C27U A43C C46U C66U A70G | -0.387
G1A G6U C27U A43C C46U C66U A70U | -0.368
G1A U2C C27U A43C A70G C71U | -0.0249
G1A U2C C27U C46U C66A A69G A70G C71U | -0.294
G1A G6U C27U C66U A69G C71U | -0.295
G1A G6U C66A A69G A70G C71U | -0.17
G1A U2C A70U C71U | -0.0394
G1A G6U C27U C46U | -0.207
G1A U2C C66U A70U | -0.0937
G1A U2C C66U A70G | -0.297
G1A U2C C46U C66A A69G A70G C71U | -0.273
G1A U2C A70G C71U | -0.0141
G1A G6U C66A | -0.0927
G1A G6U C66U | -0.126
G1A U2C C46U A69G C71U | -0.134
G1A U2C A69G A70G C71U | -0.0058
G1A G6U C46U C66U A69G A70U C71U | -0.441
G1A G6U C66A A70U | -0.0574
G1A G6U C66A A70G | -0.196
G1A G6U C46U C66A A69G A70U C71U | -0.341
G1A G6U C66A A69G A70U C71U | -0.432

Variant | yeast fitness (ln)
G1A U2C C27U C46U | -0.00588
G1A U2C A69G C71U | -0.17
G1A U2C G6A A43C A70G C71U | -0.13
G1A G6U C71U | -0.481
G1A U2C A43C C66A A70U C71U | -0.285
G1A U2C A43C C46U C66A A70U C71U | -0.134
G1A G6U C27U A43C C66U A69G A70U C71U | -0.435
G1A G6U C27U A43C C66A A69G A70U C71U | -0.281
G1A G6U C66U A69G A70G C71U | -0.273
G1A G6U C27U C71U | -0.251
G1A G6U C27U C66U C71U | -0.389
G1A U2C A43C A69G A70U | -0.0414
G1A U2C A43C A69G A70G | -0.151
G1A U2C A43C | -0.0267
G1A G6U C27U C46U C66A | -0.32
G1A G6U C27U C46U C66U | -0.313
G1A G6U C27U C66A A69G A70U C71U | -0.223
G1A G6U C27U A43C C46U C66U C71U | -0.364
G1A G6U C27U C46U A69G A70U C71U | -0.431
G1A G6U C27U A43C C46U C66U A69G A70G C71U | -0.501
G1A U2C C27U C46U C66A C71U | -0.12
G1A U2C C27U C66U A69G A70G | -0.313
G1A U2C G6A A43C C46U A69G A70G | -0.191
G1A U2C C27U A43C C46U C66U A70G C71U | -0.4

Variant | yeast fitness (ln)
G1A U2C C46U A69G A70U C71U | -0.257
G1A U2C C27U A43C C46U A69G C71U | -0.167
G1A U2C A43C C46U | -0.00932
G1A U2C | -0.00128
G1A U2C A43C C66U A69G A70G C71U | -0.287
G1A U2C A43C C46U C66U A70U | -0.132
G1A U2C A43C C46U C66U A70G | -0.0459
G1A G6U C27U C66A A70G C71U | -0.531
G1A U2C C27U A43C C46U C66U C71U | -0.241
G1A G6U C27U C46U C66A A69G A70G C71U | -0.58
G1A U2C C27U C46U C66U A69G A70G | -0.11
G1A U2C C27U C46U C66U A69G A70U | -0.184
G1A U2C C27U A43C C46U C66U A70G | -0.0953
G1A U2C C27U A43C C46U C66U A70U | -0.0712
G1A G6U C27U C46U C66U A69G A70U | -0.454
G1A G6U C27U C46U C66U A69G A70G | -0.28
G1A G6U C27U A43C C66U C71U | -0.403
G1A U2C C27U A43C C46U C66U A70U C71U | -0.297
G1A U2C C46U A70U | -0.0782
G1A U2C C46U A70G | -0.014
G1A U2C A43C C66U A70G | -0.161
G1A U2C A43C C66U A70U | -0.169
G1A G6U C27U C46U A69G A70G C71U | -0.335
G1A G6U C27U A43C C46U C66A A70G C71U | -0.377

Variant | yeast fitness (ln)
G1A U2C C46U C66U A69G A70G C71U | -0.0168
G1A G6U C66A C71U | 0.00231
G1A U2C A43C C46U C66U A70U C71U | -0.202
G1A G6U C66U C71U | -0.425
G1A U2C C66A A70U | -0.0191
G1A G6U C46U | -0.0505
G1A G6U C46U C66A A70G | -0.225
G1A G6U C46U C66A A70U | -0.0534
G1A U2C C27U C46U C66U A70U C71U | -0.147
G1A G6U C27U C66U A70G C71U | -0.38
G1A U2C C27U C46U A69G A70G | -0.122
G1A U2C C27U C46U A69G A70U | -0.0465
G1A U2C C27U A43C C66U A70G C71U | -0.197
G1A G6U C27U A43C C46U C66U A70G C71U | -0.596
G1A U2C C27U A43C C46U | -0.0167
G1A G6U C27U C66U A69G A70U C71U | -0.45
G1A G6U C27U C46U C66A A70U C71U | -0.415
G1A U2C A69G A70U C71U | -0.321
G1A U2C C27U A43C C66U A70U C71U | -0.244
G1A G6U C27U A69G C71U | -0.371
G1A G6U C46U C66A A69G A70G C71U | -0.162
G1A U2C C27U A43C C46U A69G A70G C71U | -0.0168
G1A U2C A43C C71U | -0.185
G1A G6U C66A A70U C71U | -0.159

Variant | yeast fitness (ln)
G1A U2C C27U A43C C46U C66A C71U | -0.24
G1A U2C C27U A43C C46U A70U C71U | -0.221
G1A G6U C46U C66A A70G C71U | -0.0299
G1A U2C C27U C66U A70U | -0.108
G1A U2C C27U C66U A70G | -0.0715
G1A U2C C27U C66A A70G C71U | -0.221
G1A U2C C27U A43C C46U A70G | -0.0342
G1A U2C C27U A43C C46U A70U | -0.072
G1A G6U C46U C66U A70U C71U | -0.298
G1A G6U C46U A70U C71U | -0.185
G1A U2C A43C C46U A69G C71U | -0.175
G1A U2C C66U A69G A70U | -0.245
G1A U2C A43C C66U A70G C71U | -0.272
G1A G6U C27U C66A | -0.254
G1A G6U C27U C66U | -0.29
G1A U2C C27U A43C C46U C66A A70U C71U | -0.27
G1A U2C A69G A70U | -0.00637
G1A U2C A69G A70G | -0.0537
G1A G6U C46U A69G A70U C71U | -0.321
G1A U2C C46U C71U | -0.0165
G1A U2C C46U A70U C71U | -0.0299
G1A G6U C27U C46U A69G A70U | -0.299
G1A G6U C27U C46U A69G A70G | -0.307
